# Assay outcomes deposited in PubChem BioAssay by several laboratories.
# Sampled rows, rich in hits. Any-hit rate of the full collection: about 2%.
# A1 inh: caspase 3/7 activation in MEF A1-2A-BIM cells, primary screen, A1 inhibitor project, cell-based, luminescence, HTS; Caspase-Glo 3/7 luminescence, 3 h; percent of clofoctol response, vehicle zero; caspase activation, % (no concentration beside the values); actives 0.066% (n = 330,000); AID 2462, 2010;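 active means over half of replicate activation scores above 10%, or exactly half above 10 with the replicate mean above 10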
# MC4R antagonist: MC4R antagonists of cAMP signaling, primary screen, cell-based, TR-FRET, antagonist arm of biased-ligand search; AID 540295, 2011; inhibition, % at 6.5 µM; MC4R-expressing cells, MTII-stimulated cAMP, LANCE TR-FRET; actives 0.48% (n = 360,000); Melanocortin receptor 4 (Homo sapiens), P32245;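 active means inhibition above its plate's cutoff, the mean of tested wells on that plate plus 3 SD, cut at about 29% in these data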;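 further: 0% = Melanotan II alone and 100% = Melanotan II plus saturating MCL0020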
# Target sequence (P32245 whole entry, looked up): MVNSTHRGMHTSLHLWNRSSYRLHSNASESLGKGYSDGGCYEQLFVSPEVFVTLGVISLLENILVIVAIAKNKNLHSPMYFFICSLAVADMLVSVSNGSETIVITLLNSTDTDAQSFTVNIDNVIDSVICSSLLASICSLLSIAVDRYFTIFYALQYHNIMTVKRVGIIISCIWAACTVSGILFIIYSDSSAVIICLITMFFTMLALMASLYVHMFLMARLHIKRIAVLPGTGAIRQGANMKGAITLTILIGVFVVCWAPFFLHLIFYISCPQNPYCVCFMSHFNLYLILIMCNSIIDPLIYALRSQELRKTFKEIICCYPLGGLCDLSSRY
#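 Material: human MC4R-expressing U2OS cells. Probe or stimulus: Melanotan II challenge. Dosing: 6.5 µM single dose. Times: 30-min compound, 1-h challenge, 1-h detection, room temperature. Technique: TR-FRET with Eu-cAMP and labeled anti-cAMP, 671 nm. Replication: singlicate.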
# UPR XBP1 act: activators of adaptive XBP1 UPR arm, primary screen, cell-based, CHO-XBP1 luciferase reporter, luminescence, uHTS; IRE1-XBP1 UPR activation; percent of tunicamycin response, DMSO as zero; activation, % at 20 µM; actives 0.33% (n = 330,000); AID 463104, 2010;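 active means versus positive control, 20 µM dose yields 30% or more activation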;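 further: 100% = tunicamycin at 10 µg/mL and 0% = DMSO only wells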
#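 Material: CHO cell line with stable XBP1 luciferase reporter; buffer or medium: F12 medium containing 10% fetal bovine serum; compound: single point, 20 µM final compound, 1% DMSO; incubation: 6 h treatment, 37 °C; measured by: glow luminescence from Steady-Glo reagent; evaluation: activation, % of tunicamycin; control set: tunicamycin high, DMSO low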
# CHOP UPR activ: activators of apoptotic CHOP UPR arm, primary screen, cell-based, CHO-CHOP luciferase reporter, luminescence, uHTS; UPR activation; percent of tunicamycin response over DMSO baseline; actives 0.34% (n = 330,000); AID 449763, 2010; activation, % at 10 µM;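 active means at 10 µM dose, activation of 40% or more, normalized to positive control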;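 further: 100% = tunicamycin at 10 µg/mL and 0% = DMSO alone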
#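 Assay system: CHO cells with stable CHOP pathway luciferase reporter; Buffer or medium: F12 plus 10% serum; Times: 16-18 h cell attachment, then 6 h compound exposure, 37 °C; Signal: luciferase luminescence; Read-out basis: percent activation relative to tunicamycin control; Control set: tunicamycin high control, DMSO low control.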
# MC4R ag barr: MC4R agonists recruiting beta-arrestin, primary screen, cell-based, luminescence, agonist arm of biased-ligand search. actives 0.98% (n = 360,000). activation, % at 8.9 µM. AID 540308, 2011. U2OS MC4R beta-arrestin complementation; percent of melanotan II response, DMSO zero. Melanocortin receptor 4 (Homo sapiens), P32245;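 active means activation above a per-plate cutoff, the mean activation of sample wells on that plate plus 3 SD, cut at about 8% in these data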
# U2OS cAMP counter: nonselective cAMP signaling inhibitors, parental cells, counter-screen for MC4R biased antagonist project, cell-based, TR-FRET, U2OS, forskolin, triplicate; LANCE TR-FRET; inhibition, % at 6.5 µM; AID 602193, 2012; actives 26% (n = 1,600); shares compounds with MC4R antagonist;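 active means mean inhibition over triplicates above the low-control well mean plus 3 SD, set per campaign, cut at about 13% in these data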;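 further: signal is single emission at 671 nm which falls as cellular cAMP rises; 0% = forskolin-stimulated wells and 100% = buffer without forskolin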
# MC4R cAMP antag: MC4R cAMP antagonists, retest, confirmation, cell-based, TR-FRET; MC4R-expressing cells, MTII-stimulated cAMP; inhibition, % at 6.5 µM; actives 27% (n = 1,600); shares compounds with MC4R antagonist; AID 602195, 2012; in the data active means inhibition above about 29%;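 further: 0% = agonist stimulated wells alone and 100% = agonist stimulated wells plus saturating reference antagonist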
# The depositor's hits bear a star; nt = no result shown.
SMILES,A1 inh,MC4R antagonist,UPR XBP1 act,CHOP UPR activ,MC4R ag barr,U2OS cAMP counter,MC4R cAMP antag
CN(C)CCNc1cnn(-c2ccccc2)c(=O)c1Cl,1,29*,-2,1,4,-2,-17
CC1(C(=O)N/N=C/c2c(F)c(F)c(F)c(F)c2F)CC1(Cl)Cl (centres undefined),1,32*,-1,-2,-3,11,54*
CCOC(=O)C1(C)CCCN1C(=O)c1sccc1C (centres undefined),nt,10,nt,nt,-2,nt,nt
CCOC(=O)c1c(NC(=O)CCl)sc(CN(C)C)c1-c1ccccc1,0,48*,1,35,-3,23*,41*
Cc1cccc(N2C(=O)C(O)=C(C(=O)c3cccs3)C2c2ccccc2)n1 (centres undefined),0,30*,-3,-1,-1,6,17
O=C(c1ccc([N+](=O)[O-])cc1)N1CCOCC1,nt,-1,nt,nt,0,nt,nt
COC1=CC(C)C2CC3OC(=O)CC4C(C)=C(OC)C(=O)C(C2(C)C1=O)C34C (centres undefined),nt,14,nt,nt,1,nt,nt
O=C(Nc1ccccc1SC(=O)c1ccccc1)c1ccccc1,nt,-15,nt,nt,-2,nt,nt
COc1ccc(NC(=O)c2cc([N+](=O)[O-])ccc2N2CCN(C)CC2)cc1,0,29*,1,2,1,-1,2
COc1cccc(-c2cnc3c(NC(C)=O)cc(-c4ccc(OC)c(OC)c4)cn23)c1,nt,7,nt,nt,7,nt,nt
CC(=O)Nc1ccc(S(=O)(=O)N(C)CC(=O)OCC(=O)NC(C)C23CC4CC(CC(C4)C2)C3)cc1 (centres undefined),1,30*,3,-2,-2,8,18
Cc1ccc(NC(=S)Nc2cccc(-c3n[nH]c(=S)o3)c2)cc1,1,37*,2,1,-3,11,13
NC(N)=NS(=O)(=O)c1ccc(N/C=C\C(=O)c2ccncc2)cc1,1,31*,-1,-1,0,-3,-27
CCN(CC)C1CCN(C(=O)c2ccc(OC3CCN(C(=O)CCOC)CC3)cc2)C1 (centres undefined),nt,15,nt,nt,2,nt,nt
Cc1ccccc1CN1CCC(Oc2ccc(C(=O)N3CCCC3)cc2)CC1,0,29*,1,0,0,0,-3
O=C1c2ccccc2C(=O)N1c1ccc(Cl)cc1,-1,nt,1,7,nt,nt,nt
COC(=O)[C@H](Cc1c[nH]c2ccccc12)NC(=O)NCc1ccc(OC)cc1,1,37*,-1,0,1,-4,1
COc1cc(OCc2ccccc2)c(CC(=O)O)c([N+](=O)[O-])c1,nt,3,nt,nt,-3,nt,nt
CC(C)(C)OC(=O)NCCCCCNC(=O)c1[nH]cnc1C(=O)Nc1cc(Br)ccc1F,nt,33*,nt,nt,2,4,3
CCCCOc1ccc(C(C)NC(=O)CCS(=O)(=O)Cc2ccc(Cl)cc2)cc1 (centres undefined),0,17,-3,1,2,nt,nt
c1ccc(COc2cccc(-c3cc4nc(NCCCn5ccnc5)ccn4n3)c2)cc1,nt,6,nt,nt,3,nt,nt
CCCOc1ccc(C(=O)N/N=C/c2c[nH]c3ccc(Br)cc23)cc1,0,-9,-4,1,2,nt,nt
